# Measles CPE: protection of cells from measles virus | Measles virus-infected cells, CPE protection, absorbance | protection (pct of control), % at 4 µM | 140,000 compounds, 1.5% hits; in the data active = protection mostly above about 24%, no sharp cut-off; inactive = mostly below about 26%
# WT yeast gro inh: growth inhibition of WT yeast, mitochondrial fusion screen | inhibition, % at 10 µM | 190,000 compounds, 2.1% hits | AID 1362 | mitochondrial fusion phenotypic screen, WT strain; in the data active = inhibition above about 58%; tested in S. cerevisiae
# DAT uptake mod: modulates human dopamine transporter uptake under cocaine; LLC-PK1 hDAT cells, [14C]-dopamine uptake with cocaine IC80; actives deviate in either direction; 110,000 compounds, 1.3% hits; Q01959; B-score at 10 µM;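 active = Z score or B-score, a plate-position-corrected score, falls beyond the plate's 99.7% confidence bounds, in either direction; inactive = both scores lie inside the 99.7% bounds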;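 note: scored against the spread of the other compound wells on the same plate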
# Target sequence (Q01959 whole entry, looked up): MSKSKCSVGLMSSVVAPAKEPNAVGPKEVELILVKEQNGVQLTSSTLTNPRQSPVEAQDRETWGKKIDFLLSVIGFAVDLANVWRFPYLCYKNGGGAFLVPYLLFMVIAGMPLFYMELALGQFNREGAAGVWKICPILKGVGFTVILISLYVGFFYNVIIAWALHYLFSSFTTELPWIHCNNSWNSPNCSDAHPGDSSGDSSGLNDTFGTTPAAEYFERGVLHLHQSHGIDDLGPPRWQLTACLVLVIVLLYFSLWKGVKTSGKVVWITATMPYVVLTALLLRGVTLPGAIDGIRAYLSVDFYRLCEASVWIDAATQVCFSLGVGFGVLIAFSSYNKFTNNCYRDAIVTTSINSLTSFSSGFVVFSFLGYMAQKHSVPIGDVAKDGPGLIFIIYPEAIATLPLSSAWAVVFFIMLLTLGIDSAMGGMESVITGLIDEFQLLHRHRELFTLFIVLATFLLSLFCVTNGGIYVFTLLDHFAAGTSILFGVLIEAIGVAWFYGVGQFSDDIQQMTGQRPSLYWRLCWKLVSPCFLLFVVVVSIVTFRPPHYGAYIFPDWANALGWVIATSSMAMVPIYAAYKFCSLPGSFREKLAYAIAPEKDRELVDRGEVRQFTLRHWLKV
# Yeast lifespan up: yeast lifespan extension; 130,000 compounds, 0.68% hits; AID 775; S. cerevisiae growth with nicotinamide, OD615; deaD strain in restrictive glucose medium; inhibition of the nicotinamide effect, % at 10 µM;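 active = inhibition above a set limit, placed 3 SD over the median of all compounds, cut at about 26% in these data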;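 note: 0% = nicotinamide-treated wells and 100% = cells grown without nicotinamide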
#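 Material: Modified budding yeast, DeaD strain | Medium: Restrictive glucose medium | Probe or stimulus: 1.5 mM nicotinamide | Dosing: Single dose 10 µM compound, 0.25% DMSO | Times: 48 h at 30 °C | Technique: OD615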
# Yeast growth inh: reduces growth of yeast BB579 in restrictive medium; S. cerevisiae BB579 growth, OD615, 48 h; inhibition, % at 10 µM; AID 804; 140,000 compounds, 0.51% hits;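 active = inhibition above a set limit, 3 SD over the mean compound inhibition, cut at about 44% in these data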
#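 Material: Saccharomyces cerevisiae DeaD strain BB579, replicative lifespan model yeast; buffer or medium: CSMM-D restrictive synthetic medium containing dextrose (glucose); compound: 10 µM single dose, DMSO 0.25%; timing: 48 h compound exposure at 30 °C after 4 h preincubation; signal: turbidity as optical density at 615 nm; benchmarks: positive control amphotericin B 10 µg/mL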
# RAM inhibit: blocks the yeast RAM network; S. cerevisiae dse1pr::URA3 reporter, 5-FOA growth OD615, 2 d; analog-sensitive cbk1-as2 kinase mutant strain; inhibition, % at 50 µM; 190,000 compounds, 1.8% hits; AID 868;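 active = inhibition above a set limit, 3 SD over mean compound inhibition, cut at about 8.4% in these data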;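 note: 0% = DMSO-only wells with no growth and 100% = 10 µM 1-NA-PP1 full growth; inhibition rescues growth on 5-FOA so higher OD means more RAM inhibition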
# RAM 5-FOA: RAM network inhibition, efflux-deficient strain | max inhibition, % | shares compounds with RAM inhibit | S. cerevisiae efflux-deficient reporter strain, 5-FOA growth OD615, 2 days | 1,200 tested, under 10 active; call rule not given here;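 note: plate controls were vehicle for no effect and reference inhibitor for full effect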
# * marks the source's active call; other numbers are inactive results; x = no result given. The list is not random: actives were taken first. Their share in the collection is about 6.1%.
SMILES,Measles CPE,WT yeast gro inh,DAT uptake mod,Yeast lifespan up,Yeast growth inh,RAM inhibit,RAM 5-FOA
Cc1ccc(C)c(C(=O)COC(=O)CCCC(=O)Nc2cc(C(F)(F)F)ccc2Cl)c1,2.8,1.7,x,1.1,-13.3,17.7*,1.9
Cc1ccc(Nc2nc(NCC3CCCO3)nc(N)c2[N+](=O)[O-])cc1C (stereo not given),16.1,-2.2,x,0.1,-12.5,0.0,x
N#Cc1nc(Cc2cccc3ccccc23)oc1NCc1ccc(F)cc1,8.0,70.7*,0.859,-18.9,-23.3,14.9*,3.5
CCc1nn(CCCC(=O)N2CCc3ccccc3C2)c(=O)c2cc3occc3n12,21.1,22.8,0.791,-9.8,-92.7,0.2,x
Cc1cc(/C=C(/C#N)c2cccc(Cl)c2)c(C)n1C,3.6,14.2,x,-10.0,-56.7,17.3*,3.6
CCOC(=O)C1=C(CC)Nc2ccccc2N=C1NC(=O)Nc1ccccc1OC,9.7,9.4,0.589,-21.2,-16.4,4.1,x
CCC/C=C(\CCC)C(NS(=O)(=O)c1cccc2cccnc12)c1ccc(C(=O)OC)cc1 (stereo not given),5.0,45.4,0.0621,7.3,-19.7,12.6*,4.1
Cc1ccc(CCNC(=O)C23CN(Cc4ccccc4)CC2C(c2ccc([N+](=O)[O-])cc2)=NO3)cc1 (stereo not given),4.4,12.6,-0.0967,-24.8,-37.1,1.1,x
O=C(CCCSc1nnc(SCCCC(=O)c2ccc(F)cc2)s1)c1ccc(F)cc1,6.7,11.5,0.32,-4.8,-26.6,14.5*,4.3
CCN(CC)CCN(C)Cc1ccc(Br)cc1,12.2,2.3,1.03,-4.0,-14.1,1.3,x
C(=N\N(c1ccccc1)c1ccccc1)/c1ccc2c(c1)OCO2,22.9,51.9,1.11,-16.3,-40.9,14.1*,7.0
C=CCn1c(SCc2cc(=O)n3ccsc3n2)nc2ccccc2c1=O,x,1.2,x,x,x,13.7*,8.8
CC(=O)N1CC[n+]2c(-c3ccc(Cl)cc3Cl)csc21,21.6,21.8,x,5.3,-38.0,2.8,x
Cc1ccc(-c2cc(C(=O)O)c3cc(Br)ccc3n2)o1,23.3,-4.7,x,-4.2,-4.7,0.5,x
O=C(COC(=O)CC(c1ccccc1)c1ccccc1)Nc1ccc(F)c(F)c1,x,58.7*,x,x,x,11.7*,1.8
COC(=O)c1cn(CC(=O)N2CCCCCC2)c2ccccc12,4.1,-1.1,0.0386,-26.5,-27.9,0.0,x
Cc1cc(C(=O)COC(=O)c2ccc(CO)cc2)c(C)n1CC1COc2ccccc2O1 (stereo not given),18.5,18.2,x,-6.1,-36.8,3.1,x
O=C(CSc1nc2ccccc2s1)CSc1nc2ccccc2s1,3.7,34.6,-0.894,-10.8,-42.9,14.1*,4.1
Cc1ccc(S(=O)(=O)NCCNc2ccccc2[N+](=O)[O-])cc1,x,18.0,x,x,x,0.4,x
CCOc1ccc2nc(SCCNS(=O)(=O)c3ccccc3)sc2c1,7.3,13.1,x,4.1,-42.2,11.6*,1.6
Cc1ccc(C(=O)/C=C/c2ccc(-c3ccccc3[N+](=O)[O-])o2)cc1,-1.1,4.4,0.304,-0.7,-13.0,14.6*,3.4
Cc1ccc(S(=O)(=O)c2c(C)cc(C)nc2Oc2cccc(C(F)(F)F)c2)cc1,8.0,-10.0,0.529,-8.3,-49.0,14.0*,2.7
Cc1ccc2nc(C)cc(C(=O)OCC(=O)Nc3cccnc3Cl)c2c1,x,18.0,x,x,x,3.4,x
O=c1c2ccccc2nc(SCc2cccc(F)c2)n1Cc1ccco1,21.7,8.5,1.26,9.2,-48.2,13.7*,6.3
COC(=O)[C@H](CC(C)C)NC(=O)NC1CCCc2ccccc21 (stereo not given in full),5.1,-15.3,-0.207,-3.4,-23.2,1.9,x
SMILES,Measles CPE,WT yeast gro inh,DAT uptake mod,Yeast lifespan up,Yeast growth inh,RAM inhibit,RAM 5-FOA
CCC(CC)COC(=O)C(C#N)c1nc2ccccc2nc1N1CCOCC1 (stereo not given),3.4,49.9,-0.023,-1.9,-13.7,16.4*,4.2
O=C(OCC#CCSc1nnc(-c2cccc3ccccc23)o1)c1ccco1,3.0,0.9,0.652,-16.9,-44.2,17.2*,2.2
Cc1ccc(N2CC(C(=O)Nc3nccs3)CC2=O)cc1Cl (stereo not given),4.3,-3.5,-0.000237,-8.7,-33.7,0.7,x
CN(C)c1nc(N)nc(Cn2ccnc2)n1,4.3,-4.7,-1.01,-19.9,3.7,1.2,x
COc1ccc(OC)c([N+](=O)[O-])c1C(N)=O,x,2.7,x,x,x,-0.2,x
COc1ccccc1C/C(N)=N/OC(=O)c1ccco1,x,-3.4,x,x,x,-0.4,x
CCC(NC(=O)NCc1ccccc1)(C(F)(F)F)C(F)(F)F,14.3,1.9,x,2.5,-18.6,-0.5,x
CCN(CC)S(=O)(=O)c1cccc(NC(=O)CCSc2ccc(Cl)cc2)c1,4.2,24.1,x,4.9,-14.2,14.3*,1.4
CCCc1nn(C)c(C(=O)Nc2ccc(C)c(C)c2)c1Cl,39.0,20.6,x,-4.2,-8.1,22.3*,2.2
O=C(CCCn1c(SCc2cccc(F)c2)nc2ccccc2c1=O)NCC1CCCO1 (stereo not given),x,15.7,x,x,x,16.0*,1.3
Cc1ccc(S(=O)(=O)c2c(CO)c(-c3ccccc3)nn2C)cc1,x,-4.9,x,x,x,13.6*,3.6
Cc1ccc(SCC(=O)N2c3ccccc3Sc3ccccc32)cc1,10.6,42.1,-0.549,-17.5,-31.4,13.9*,1.8
O=C(CSc1cccc(C(F)(F)F)c1)Nc1cc(S(=O)(=O)N2CCCC2)ccc1Cl,4.7,24.4,x,10.6,-50.7,15.5*,1.2
CCCCCOC(=O)c1cc(=O)[nH]c2ccccc12,2.2,10.7,9.75e-05,-1.1,-16.8,4.3,x
COC(=O)Cc1ccc(N(Cc2ccccc2F)S(=O)(=O)c2ccc(C)cc2)cc1,14.7,72.3*,x,10.2,-11.3,20.0*,2.5
Cc1cc(Cl)ccc1NC(=S)NCc1ccc(Cl)cc1,27.6,13.9,-0.521,-5.0,-6.9,0.6,x
O=C(NCC(c1cccnc1)N1CCN(c2ccc(F)cc2)CC1)c1ccco1 (stereo not given),x,-3.4,-0.739,x,x,1.6,x
CCOc1ccc(C2=NNC(c3cccnc3)=Nc3ccc(OC)cc32)cc1,x,-12.3,x,x,x,2.6,x
CCOC(=O)C1=C(NC(=S)NC(=O)c2ccccc2)c2ccccc2CC1C(C)C (stereo not given),49.6*,77.7*,-0.38,-9.2,-43.4,11.7*,3.4
Cc1nn(-c2ccccc2)c(Cl)c1CN(C(=O)CCl)c1cccc2ccccc12,-0.3,47.0,x,22.0,-56.9,8.0,x
CCCCc1ccc(/C=C2\C(=O)c3ccccc3C(O)=C2C(=O)OCC)cc1,8.8,72.3*,-0.193,18.4,-55.1,13.6*,8.1
COc1ccc(C(=O)NNC(=O)C(Cc2ccc(O)cc2)NC(=O)c2ccccc2NC(=O)c2ccc(OC)cc2)cc1 (stereo not given),8.8,-2.4,x,6.2,-27.3,11.5*,4.0
